Experiments:
Type in all cases: functional
Bacillus cereus [1] = test: Antimicrobial activity against Bacillus cereus ATCC 11778 assessed as growth inhibition rate at 0.34 mg/l after 72 hr by spectrophotometry; settings: ATCC 11778, 72 h, read-out: GI
Procedure, shortened: (§1)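 Pure volatile compounds (purity >95%; one at 90%) were tested against B. cereus ATCC 11778. The strain was grown at 30 °C in nutrient broth for 24 h, then subcultured for 18 h. Optical density was read in a Bioscreen C every 24 h for 72 h, with 10% Tween 80 as the control.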

Bacillus cereus [2] = test: Antimicrobial activity against Bacillus cereus ATCC 11778 assessed as growth inhibition rate at 0.068 mg/l after 72 hr by spectrophotometry; settings: ATCC 11778, 72 h, read-out: GI; procedure, shortened: as §1
Bacillus cereus [3] = test: Antimicrobial activity against Bacillus cereus ATCC 11778 assessed as growth inhibition rate at 0.017 mg/l after 72 hr by spectrophotometry; settings: ATCC 11778, 72 h, read-out: GI; procedure, shortened: as §1
Bacillus cereus [4] = test: Antimicrobial activity against Bacillus cereus ATCC 11778 assessed as growth inhibition rate at 6.8 mg/l after 72 hr by spectrophotometry; settings: ATCC 11778, 72 h, read-out: GI; procedure, shortened: as §1
Bacillus cereus [5] = test: Antimicrobial activity against Bacillus cereus ATCC 11778 assessed as growth inhibition rate at 0.68 mg/l after 72 hr by spectrophotometry; settings: ATCC 11778, 72 h, read-out: GI; procedure, shortened: as §1
Salmonella typhimurium [6] = test: Antimicrobial activity against Salmonella enterica subsp. enterica serovar Typhimurium ATCC 14028 assessed as growth inhibition rate at 0.34 mg/l after 72 hr by spectrophotometry; settings: ATCC 14028, 72 h, read-out: GI
Procedure, shortened: (§2)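 Salmonella Typhimurium ATCC 14028 grown in nutrient broth at 30 °C, precultured 24 h, then subcultured 1:100 for 18 h before testing. Single volatile compounds (>95% pure) were added. OD was read every 24 h over 72 h in a Bioscreen C, with 10% Tween 80 as the comparison control.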

Salmonella typhimurium [7] = test: Antimicrobial activity against Salmonella enterica subsp. enterica serovar Typhimurium ATCC 14028 assessed as growth inhibition rate at 0.068 mg/l after 72 hr by spectrophotometry; settings: ATCC 14028, 72 h, read-out: GI; procedure, shortened: as §2
Salmonella typhimurium [8] = test: Antimicrobial activity against Salmonella enterica subsp. enterica serovar Typhimurium ATCC 14028 assessed as growth inhibition rate at 0.017 mg/l after 72 hr by spectrophotometry; settings: ATCC 14028, 72 h, read-out: GI; procedure, shortened: as §2
Salmonella typhimurium [9] = test: Antimicrobial activity against Salmonella enterica subsp. enterica serovar Typhimurium ATCC 14028 assessed as growth inhibition rate at 6.8 mg/l after 72 hr by spectrophotometry; settings: ATCC 14028, 72 h, read-out: GI; procedure, shortened: as §2
Salmonella typhimurium [10] = test: Antimicrobial activity against Salmonella enterica subsp. enterica serovar Typhimurium ATCC 14028 assessed as growth inhibition rate at 0.68 mg/l after 72 hr by spectrophotometry; settings: ATCC 14028, 72 h, read-out: GI; procedure, shortened: as §2
Listeria monocytogenes [11] = test: Antimicrobial activity against Listeria monocytogenes ATCC 19111 assessed as growth inhibition rate at 3.4 mg/l after 72 hr by spectrophotometry; settings: ATCC 19111, 72 h, read-out: GI
Procedure, shortened: (§3)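 L. monocytogenes was grown at 30 °C in tryptic soy broth, subcultured for 18 h, and exposed to pure volatile compounds (>95% purity). Growth was followed by Bioscreen C optical density every 24 h for 72 h against a 10% Tween 80 control.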

Escherichia coli [12] = test: Antimicrobial activity against Escherichia coli O157:H7 ATCC 43894 assessed as growth inhibition rate at 0.34 mg/l after 72 hr by spectrophotometry; settings: O157:H7 ATCC 43894, 72 h, read-out: GI
Escherichia coli [13] = test: Antimicrobial activity against Escherichia coli O157:H7 ATCC 43894 assessed as growth inhibition rate at 0.068 mg/l after 72 hr by spectrophotometry; settings: O157:H7 ATCC 43894, 72 h, read-out: GI
Escherichia coli [14] = test: Antimicrobial activity against Escherichia coli O157:H7 ATCC 43894 assessed as growth inhibition rate at 0.017 mg/l after 72 hr by spectrophotometry; settings: O157:H7 ATCC 43894, 72 h, read-out: GI
Escherichia coli [15] = test: Antimicrobial activity against Escherichia coli O157:H7 ATCC 43894 assessed as growth inhibition rate at 6.8 mg/l after 72 hr by spectrophotometry; settings: O157:H7 ATCC 43894, 72 h, read-out: GI
Escherichia coli [16] = test: Antimicrobial activity against Escherichia coli O157:H7 ATCC 43894 assessed as growth inhibition rate at 0.68 mg/l after 72 hr by spectrophotometry; settings: O157:H7 ATCC 43894, 72 h, read-out: GI
Staphylococcus aureus [17] = test: Antimicrobial activity against Staphylococcus aureus ATCC 25923 assessed as growth inhibition rate at 0.34 mg/l after 72 hr by spectrophotometry; settings: ATCC 25923, 72 h, read-out: GI
Staphylococcus aureus [18] = test: Antimicrobial activity against Staphylococcus aureus ATCC 25923 assessed as growth inhibition rate at 0.068 mg/l after 72 hr by spectrophotometry; settings: ATCC 25923, 72 h, read-out: GI
Staphylococcus aureus [19] = test: Antimicrobial activity against Staphylococcus aureus ATCC 25923 assessed as growth inhibition rate at 0.017 mg/l after 72 hr by spectrophotometry; settings: ATCC 25923, 72 h, read-out: GI
Staphylococcus aureus [20] = test: Antimicrobial activity against Staphylococcus aureus ATCC 25923 assessed as growth inhibition rate at 6.8 mg/l after 72 hr by spectrophotometry; settings: ATCC 25923, 72 h, read-out: GI
Procedure, shortened: (§4)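 Staphylococcus aureus ATCC 25923 grown at 37 °C in tryptic soy broth, using an 18 h subculture of a 24 h culture. Individual leaf-volatile compounds (>95% purity) were tested. Bioscreen C optical density was recorded every 24 h for 72 h and compared with a 10% Tween 80 control.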

Staphylococcus aureus [21] = test: Antimicrobial activity against Staphylococcus aureus ATCC 25923 assessed as growth inhibition rate at 0.68 mg/l after 72 hr by spectrophotometry; settings: ATCC 25923, 72 h, read-out: GI; procedure, shortened: as §4
Vibrio parahaemolyticus [22] = test: Antimicrobial activity against Vibrio parahaemolyticus ATCC 33844 assessed as growth inhibition rate at 3.4 mg/l after 72 hr by spectrophotometry; settings: ATCC 33844, 72 h, read-out: GI
Procedure, shortened: (§5)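 Vibrio parahaemolyticus ATCC 33844 grown at 37 °C in tryptic soy broth with 3% (w/v) NaCl, using an 18 h subculture of a 24 h culture. Pure compounds (>95% purity) were tested. Bioscreen C optical density was read every 24 h for 72 h against a 10% Tween 80 control.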

Salmonella typhimurium [23] = test: Antimicrobial activity against Salmonella enterica subsp. enterica serovar Typhimurium ATCC 14028 assessed as growth inhibition rate at 3.4 mg/l after 72 hr by spectrophotometry; settings: ATCC 14028, 72 h, read-out: GI; procedure, shortened: as §2
Escherichia coli [24] = test: Antimicrobial activity against Escherichia coli O157:H7 ATCC 43894 assessed as growth inhibition rate at 3.4 mg/l after 72 hr by spectrophotometry; settings: O157:H7 ATCC 43894, 72 h, read-out: GI
Staphylococcus aureus [25] = test: Antimicrobial activity against Staphylococcus aureus ATCC 25923 assessed as growth inhibition rate at 3.4 mg/l after 72 hr by spectrophotometry; settings: ATCC 25923, 72 h, read-out: GI; procedure, shortened: as §4
Listeria monocytogenes [26] = test: Antimicrobial activity against Listeria monocytogenes ATCC 19111 assessed as growth inhibition rate at 6.8 mg/l after 72 hr by spectrophotometry; settings: ATCC 19111, 72 h, read-out: GI; procedure, shortened: as §3
Listeria monocytogenes [27] = test: Antimicrobial activity against Listeria monocytogenes ATCC 19111 assessed as growth inhibition rate at 0.68 mg/l after 72 hr by spectrophotometry; settings: ATCC 19111, 72 h, read-out: GI; procedure, shortened: as §3
Vibrio parahaemolyticus [28] = test: Antimicrobial activity against Vibrio parahaemolyticus ATCC 33844 assessed as growth inhibition rate at 6.8 mg/l after 72 hr by spectrophotometry; settings: ATCC 33844, 72 h, read-out: GI; procedure, shortened: as §5
Vibrio parahaemolyticus [29] = test: Antimicrobial activity against Vibrio parahaemolyticus ATCC 33844 assessed as growth inhibition rate at 0.68 mg/l after 72 hr by spectrophotometry; settings: ATCC 33844, 72 h, read-out: GI; procedure, shortened: as §5
Listeria monocytogenes [30] = test: Antimicrobial activity against Listeria monocytogenes ATCC 19111 assessed as growth inhibition rate at 0.34 mg/l after 72 hr by spectrophotometry; settings: ATCC 19111, 72 h, read-out: GI; procedure, shortened: as §3
Listeria monocytogenes [31] = test: Antimicrobial activity against Listeria monocytogenes ATCC 19111 assessed as growth inhibition rate at 0.068 mg/l after 72 hr by spectrophotometry; settings: ATCC 19111, 72 h, read-out: GI; procedure, shortened: as §3
Listeria monocytogenes [32] = test: Antimicrobial activity against Listeria monocytogenes ATCC 19111 assessed as growth inhibition rate at 0.017 mg/l after 72 hr by spectrophotometry; settings: ATCC 19111, 72 h, read-out: GI; procedure, shortened: as §3
Vibrio parahaemolyticus [33] = test: Antimicrobial activity against Vibrio parahaemolyticus ATCC 33844 assessed as growth inhibition rate at 0.34 mg/l after 72 hr by spectrophotometry; settings: ATCC 33844, 72 h, read-out: GI
Vibrio parahaemolyticus [34] = test: Antimicrobial activity against Vibrio parahaemolyticus ATCC 33844 assessed as growth inhibition rate at 0.068 mg/l after 72 hr by spectrophotometry; settings: ATCC 33844, 72 h, read-out: GI
Vibrio parahaemolyticus [35] = test: Antimicrobial activity against Vibrio parahaemolyticus ATCC 33844 assessed as growth inhibition rate at 0.017 mg/l after 72 hr by spectrophotometry; settings: ATCC 33844, 72 h, read-out: GI
Bacillus cereus [36] = test: Antimicrobial activity against Bacillus cereus ATCC 11778 assessed as growth inhibition rate at 3.4 mg/l after 72 hr by spectrophotometry; settings: ATCC 11778, 72 h, read-out: GI; procedure, shortened: as §1

CC/C=C/C=C/C=O [2,4-HEPTADIENAL]
inhibition of growth at 0.34 µg/mL (Bacillus cereus [1]): 1.8%
inhibition of growth at 0.068 µg/mL (Bacillus cereus [2]): 1.1%
inhibition of growth at 0.017 µg/mL (Bacillus cereus [3]): 0%
inhibition of growth at 6.8 µg/mL (Bacillus cereus [4]): 100%
inhibition of growth at 0.68 µg/mL (Bacillus cereus [5]): 11%
inhibition of growth at 0.34 µg/mL (Salmonella typhimurium [6]): 8.6%
inhibition of growth at 0.068 µg/mL (Salmonella typhimurium [7]): 8.8%
inhibition of growth at 0.017 µg/mL (Salmonella typhimurium [8]): 5.8%
inhibition of growth at 6.8 µg/mL (Salmonella typhimurium [9]): 88.6%
inhibition of growth at 0.68 µg/mL (Salmonella typhimurium [10]): 18.2%
inhibition of growth at 3.4 µg/mL (Listeria monocytogenes [11]): 34.5%
inhibition of growth at 0.34 µg/mL (Escherichia coli [12]): 1.3%
inhibition of growth at 0.068 µg/mL (Escherichia coli [13]): 0.5%
inhibition of growth at 0.017 µg/mL (Escherichia coli [14]): 0.5%
inhibition of growth at 6.8 µg/mL (Escherichia coli [15]): 27.5%
inhibition of growth at 0.68 µg/mL (Escherichia coli [16]): 4.4%
inhibition of growth at 0.34 µg/mL (Staphylococcus aureus [17]): 2.8%
inhibition of growth at 0.068 µg/mL (Staphylococcus aureus [18]): 0%
inhibition of growth at 0.017 µg/mL (Staphylococcus aureus [19]): 0%
inhibition of growth at 6.8 µg/mL (Staphylococcus aureus [20]): 95.5%
inhibition of growth at 0.68 µg/mL (Staphylococcus aureus [21]): 4.9%
inhibition of growth at 3.4 µg/mL (Vibrio parahaemolyticus [22]): 82.4%
inhibition of growth at 3.4 µg/mL (Salmonella typhimurium [23]): 57.8%
inhibition of growth at 3.4 µg/mL (Escherichia coli [24]): 16.6%
inhibition of growth at 3.4 µg/mL (Staphylococcus aureus [25]): 80.9%
inhibition of growth at 6.8 µg/mL (Listeria monocytogenes [26]): 51.6%
inhibition of growth at 0.68 µg/mL (Listeria monocytogenes [27]): 5.9%
inhibition of growth at 6.8 µg/mL (Vibrio parahaemolyticus [28]): 99%
inhibition of growth at 0.68 µg/mL (Vibrio parahaemolyticus [29]): 11.4%
inhibition of growth at 0.34 µg/mL (Listeria monocytogenes [30]): 1.6%
inhibition of growth at 0.068 µg/mL (Listeria monocytogenes [31]): 0.8%
inhibition of growth at 0.017 µg/mL (Listeria monocytogenes [32]): 0.1%
inhibition of growth at 0.34 µg/mL (Vibrio parahaemolyticus [33]): 6.1%
inhibition of growth at 0.068 µg/mL (Vibrio parahaemolyticus [34]): 5.8%
inhibition of growth at 0.017 µg/mL (Vibrio parahaemolyticus [35]): 5.6%
inhibition of growth at 3.4 µg/mL (Bacillus cereus [36]): 92.9%
